Each block holds one compound with its values, some of them ahead of it.
Key:
[1] = tested on: HeLa; test: Antiproliferative activity against human HeLa cells after 10 days by clonogenic assay; type: functional, cell-based; details: 240 h
Procedure, shortened: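 HeLa cells seeded at 100 cells/well, grown 24 h at 37 °C in 5% CO₂, then given medium with inhibitor at increasing concentrations (up to 100 µM) for 10 days. Colonies were fixed in 10% formaldehyde, stained with crystal violet and counted to get plating efficiency. IC50 was taken from the dose-response curve.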

[2] = tested on: HeLa; test: Cell cycle arrest in asynchronous human HeLa cells assessed as accumulation at G0/G1 phase at 10 uM after 24 hrs by flow cytometry; type: functional
Procedure, shortened: (§1)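 Asynchronous HeLa cells grown 24 h, then treated 24 h at 10 or 50 µM. Cells were trypsinized, fixed in cold ethanol and permeabilized with 0.25% Triton X-100. They were stained with anti-H3P/Alexa 488 antibody, treated with RNase and stained with propidium iodide (10 µg/mL). Flow cytometry gave the percentage of cells in G0/G1, S and G2/M. Three independent runs; DMSO served as negative control.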

[3] = tested on: HeLa; test: Cell cycle arrest in asynchronous human HeLa cells assessed as accumulation at S phase at 10 uM after 24 hrs by flow cytometry; type: functional; procedure, shortened: as §1
[4] = tested on: HeLa; test: Cell cycle arrest in asynchronous human HeLa cells assessed as accumulation at G2/M phase at 10 uM after 24 hrs by flow cytometry; type: functional; procedure, shortened: as §1
[5] = tested on: HeLa; test: Cytotoxicity against human HeLa cells after 96 h by WST1 colorimetric assay
[6] = molecular target: T1, M-phase inducer phosphatase 2 (Homo sapiens, UniProt P30305); test: Inhibition of human recombinant fused MBP-CDC25B3
T1 sequence (P30305 whole entry): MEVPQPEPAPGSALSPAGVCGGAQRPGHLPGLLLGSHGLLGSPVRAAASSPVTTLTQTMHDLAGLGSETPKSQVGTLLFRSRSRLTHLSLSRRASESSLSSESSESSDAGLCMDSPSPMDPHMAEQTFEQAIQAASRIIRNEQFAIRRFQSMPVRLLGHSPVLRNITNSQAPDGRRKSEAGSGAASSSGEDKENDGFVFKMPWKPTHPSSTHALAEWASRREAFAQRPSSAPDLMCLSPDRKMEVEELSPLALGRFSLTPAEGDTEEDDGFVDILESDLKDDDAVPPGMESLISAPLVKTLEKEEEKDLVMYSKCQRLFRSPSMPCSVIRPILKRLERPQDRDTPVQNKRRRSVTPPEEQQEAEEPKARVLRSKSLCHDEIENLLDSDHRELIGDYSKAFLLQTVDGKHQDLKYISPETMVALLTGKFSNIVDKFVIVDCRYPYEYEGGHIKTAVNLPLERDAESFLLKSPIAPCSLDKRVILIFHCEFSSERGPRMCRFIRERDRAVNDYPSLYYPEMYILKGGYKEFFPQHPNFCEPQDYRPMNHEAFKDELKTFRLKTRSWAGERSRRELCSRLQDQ

[7] = molecular target: T1, M-phase inducer phosphatase 2; test: Inhibition of human recombinant CDC25B

IC50 [1]: 8.5 µM
Compound: O=C1C(SCCO)=C(SCCO)C(=O)c2ccccc21
Activity [2]: 56% | Activity [3]: 25% | Activity [4]: 19% | IC50 [5]: 10.8 µM

IC50 [6]: 5.3 µM
Compound: O=C1C(Br)=C(Br)C(=O)c2ncccc21
IC50 [5]: 21.5 µM

IC50 [7]: 3.4 µM
Compound: O=C(CSC1=C(SCC(=O)OCc2ccccc2)C(=O)c2ccccc2C1=O)OCc1ccccc1

Compound: C[C@@]12CCCc3coc(c31)C(=O)c1cc3c(cc12)C(=O)C1=C(NCCS1(=O)=O)C3=O [ADOCIAQUINONE B]
IC50 [7]: 0.07 µM

Reference: ChEMBL document CHEMBL1144221, “Novel naphthoquinone and quinolinedione inhibitors of CDC25 phosphatase activity with antiproliferative properties” (Bioorg Med Chem, 2008)
